Laboratory results as given in article PMC13094344 (ACS chemical neuroscience, 2017).

Key:
[1] = biological target: T1, CB1R (Mus musculus, UniProt P47746); assay: Electrically-evoked contractions of mouse isolated vas deferens
[2] = biological target: T1, CB1R; assay: [3H]CP55,940 binding to mouse brain membranes; conditions: 1 nM – 10 μM
Procedure, shortened: (§1)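 Filtration displacement assay with 0.7 nM [3H]CP55,940 in 50 mM Tris-HCl/50 mM Tris-base, 0.1% BSA, pH 7.4, run 60 min at 37 °C. Membranes were from CHO cells stably expressing hCB2R (50 µg protein) or from mouse whole brain. Test compound was added from 10 mM DMSO stock (0.1% DMSO final). Nonspecific binding used 1 µM unlabelled CP55,940; radioactivity was counted by liquid scintillation.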

[3] = biological target: T2, hCB1R (Homo sapiens, UniProt P21554); assay: cAMP luciferase reporter assay in HEK-CRE cells transfected with hCB1R-GFP2; format: cell-based; conditions: for Log(αβ) / α (affinity modulation) / β (efficacy modulation): CP55,940 as agonist, ± SD; for τB (modulator efficacy): fraction of the efficacy of CP55,940, ± SD
T2 sequence (P21554 whole entry): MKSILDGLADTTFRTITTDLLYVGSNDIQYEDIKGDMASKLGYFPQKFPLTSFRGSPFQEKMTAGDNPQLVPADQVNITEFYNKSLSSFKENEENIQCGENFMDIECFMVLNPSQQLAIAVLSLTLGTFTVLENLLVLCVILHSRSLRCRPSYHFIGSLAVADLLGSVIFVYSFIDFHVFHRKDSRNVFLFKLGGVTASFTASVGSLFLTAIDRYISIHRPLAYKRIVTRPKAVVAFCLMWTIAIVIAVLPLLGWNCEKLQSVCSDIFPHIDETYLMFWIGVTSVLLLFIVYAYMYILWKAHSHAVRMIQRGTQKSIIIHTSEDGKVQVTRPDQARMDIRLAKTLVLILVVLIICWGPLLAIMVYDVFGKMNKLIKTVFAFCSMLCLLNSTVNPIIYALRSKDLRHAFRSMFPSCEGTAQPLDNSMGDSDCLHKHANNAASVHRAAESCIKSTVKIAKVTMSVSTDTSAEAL

[4] = biological target: hCB2R (Homo sapiens, UniProt P34972); assay: [3H]CP55,940 binding to CHO-hCB2R membranes; conditions: data not shown
Sequence of hCB2R (P34972 whole entry): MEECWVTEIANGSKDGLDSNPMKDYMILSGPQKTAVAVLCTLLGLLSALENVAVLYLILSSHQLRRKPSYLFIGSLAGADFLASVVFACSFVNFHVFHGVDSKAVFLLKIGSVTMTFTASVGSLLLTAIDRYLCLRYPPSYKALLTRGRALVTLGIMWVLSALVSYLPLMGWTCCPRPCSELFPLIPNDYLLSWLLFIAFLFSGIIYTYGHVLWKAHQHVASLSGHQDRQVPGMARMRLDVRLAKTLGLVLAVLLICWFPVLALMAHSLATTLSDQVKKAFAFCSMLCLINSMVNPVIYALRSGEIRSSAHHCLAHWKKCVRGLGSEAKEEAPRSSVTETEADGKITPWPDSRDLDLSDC
Procedure, shortened: as §1

[5] = test system: hCB1R; assay: Induced signaling bias, cAMP inhibition versus arrestin2 recruitment, ΔLog; format: cell-based, human; conditions: CP55,940, 95% CI; for ΔLog(αβ): cAMP versus arrestin2 (BRET2); for Induced Bias: toward inhibition of cAMP production over arrestin2 recruitment
Procedure, shortened: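 Arrestin2 arm: HEK293A cells were transfected with hCB1R-GFP2 and arrestin2-Rluc. Cells were suspended in BRET buffer 48 h later and read by BRET2 (coelenterazine 400a 50 μM; emissions 405/510 nm). cAMP arm: HEK-CRE cells carried hCB1R-GFP2 and were read by luciferase reporter in 10 µM forskolin. CP55,940 1 nM–10 µM ± test compound 1 nM–10 µM, 0.1% DMSO. Data were fit to an allosteric binding plus Black-Leff operational model, with four independent estimates.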

[6] = biological target: T2, hCB1R; assay: PLCβ3 phosphorylation, In-cell western; format: cell-based; conditions: 1 nM – 10 μM; HEK293A and Neuro2a cells
[7] = biological target: T2, hCB1R; assay: ERK1/2 phosphorylation, In-cell western; format: cell-based; conditions: 1 nM – 10 μM; HEK293A and Neuro2a cells
[8] = biological target: T2, hCB1R; assay: Arrestin2 recruitment to hCB1R-GFP2 by BRET2; format: cell-based; conditions: for Arrestin2 recruitment by the compound alone: 1 nM – 10 μM, HEK293A or Neuro2a cells; for Log(αβ) / α (affinity modulation) / β (efficacy modulation) / τB (modulator efficacy): BRETEff, HEK293A, ± SD; for Log(αβ) / α (affinity modulation) / β (efficacy modulation): CP55,940 as agonist; for τB (modulator efficacy): fraction of the efficacy of CP55,940
[9] = biological target: T2, hCB1R; assay: [3H]CP55,940 binding to CHO-hCB1R membranes; conditions: 10 μM

T1 sequence (P47746 whole entry): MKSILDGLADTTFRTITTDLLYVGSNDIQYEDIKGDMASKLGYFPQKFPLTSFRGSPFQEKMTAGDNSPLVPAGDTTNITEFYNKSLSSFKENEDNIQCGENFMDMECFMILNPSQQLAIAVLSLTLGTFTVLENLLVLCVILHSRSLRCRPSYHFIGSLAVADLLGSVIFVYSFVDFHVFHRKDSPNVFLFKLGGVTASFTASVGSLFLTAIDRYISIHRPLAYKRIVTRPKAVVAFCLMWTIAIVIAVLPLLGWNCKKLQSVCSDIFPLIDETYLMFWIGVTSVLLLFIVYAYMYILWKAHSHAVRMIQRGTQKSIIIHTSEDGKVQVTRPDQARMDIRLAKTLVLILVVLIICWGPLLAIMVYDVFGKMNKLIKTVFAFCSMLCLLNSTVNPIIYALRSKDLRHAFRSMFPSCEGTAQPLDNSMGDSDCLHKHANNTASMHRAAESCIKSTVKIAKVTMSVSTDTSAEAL

Row | Structure (SMILES) | Effect by itself on electrically-evoked contractions ([1]; 1 nM up to 10 μM, n=6, data not shown) | Effect on AEA-induced inhibition of electrically-evoked contractions ([1]; 1 μM modulator, AEA 10 and 100 nM) | Effect on [3H]CP55,940 binding to mouse brain membranes [2] | Log(αβ) [3] | α (affinity modulation) [3] | β (efficacy modulation) [3] | τB (modulator efficacy) [3] | Increase of [3H]CP55,940 binding to hCB2R ([4]; 10 μM) | Effect on [3H]CP55,940 binding to hCB2R ([4]; up to 1 μM) | ΔLog(αβ) [5] | Induced Bias [5] | PLCβ3 phosphorylation by the compound alone [6] | ERK phosphorylation by the compound alone [7] | Arrestin2 recruitment by the compound alone [8] | Log(αβ) [8] | α (affinity modulation) [8] | β (efficacy modulation) [8] | τB (modulator efficacy) [8] | Effect on [3H]CP55,940 binding [9]
1 | O=[N+]([O-])CC(c1ccccc1)c1c(-c2ccccc2)[nH]c2ccccc12 (centres unmarked) [GAT211] | no statistically significant effect | potentiated | enhanced | 1.37 ± 0.06 | 21 ± 2 | 1.13 ± 0.19 | 0.19 ± 0.08 | 29% | no effect | 0.01 (−0.18 – 0.21) | n.s | increased | increased | increased arrestin2 recruitment in a concentration-dependent manner | 1.35 ± 0.04 | 24 ± 2.83 | 0.95 ± 0.06 | 0.15 ± 0.03 | –
2 | O=[N+]([O-])C[C@H](c1ccccc1)c1c(-c2ccccc2)[nH]c2ccccc12 [GAT228] | – | – | – | −0.06 ± 0.36 | 1.08 ± 0.34 | 0.95 ± 0.5 | 0.15 ± 0.06 | – | – | −0.27 (−0.40 – −0.09) | 0.54 (0.35 – 0.81) | increased | increased | increased arrestin2 recruitment in a concentration-dependent manner | 0.21 ± 0.10 | 2.5 ± 0.58 | 0.68 ± 0.09 | 0.19 ± 0.04 | weak PAM effect
3 | O=[N+]([O-])C[C@@H](c1ccccc1)c1c(-c2ccccc2)[nH]c2ccccc12 [GAT229] | – | – | – | 1.3 ± 0.35 | 2.25 ± 1.26 | 10.75 ± 4.43 | 0 | – | – | 0.34 (0.14 – 0.54) | – | without effect | without effect | no effect | 0.97 ± 0.14 | 4.25 ± 1.5 | 2.3 ± 0.38 | 0 | –
